# Results from ChEMBL document CHEMBL4513216, “Probing the Open Global Health Chemical Diversity Library for Multistage-Active Starting Points for Next-Generation Antimalarials” (ACS Infect Dis, 2020).
# Experiment: Toxicity liver stage against HepG2, at 10uM
# Assay type: cell-based
# Design: test concentration 10 uM, cell line HepG2-A16-CD81EGFP
# Conditions: human, HepG2-A16-CD81EGFP cells; read-out: INHIBITION
# Summary of the method: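 Uninfected HepG2-A16-CD81EGFP cells, 3 × 10^3 per well, 1536-well, plated on prespotted compound at 10 μM final, parasite-free screening media added to match infected plates; puromycin 10 μM positive, DMSO 0.5% negative; run in parallel with 48 h PbLuc assay at 37 °C, 5% CO2; viability by CellTiter-Glo luminescence, normalized to controls.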
row,SMILES,cytotoxicity at 10 µM [%]
1,c1csc(-c2cc(CN3CCN(c4nccs4)CC3)no2)c1,13.2
2,CC(NC(=O)Cn1cccn1)c1ccc2c(c1)OCCO2 (stereo unspecified),-2.23
3,CO[C@H]1CCN(Cc2cccs2)[C@@H]2CN(Cc3ccncc3)C[C@H]12,2.31
4,CCOCC1CCN(C(=O)C(c2c(F)cccc2F)N(C)C)CC1 (stereo unspecified),-3.12
5,COc1ccc(-n2cccn2)c(CN2CCC(O)(CO)CC2)c1,3.4
6,CCSc1ccccc1C(=O)N1CC2(COC(C)(C)OC2)C1,-3.45
7,Cc1n[nH]c(C)c1CCCN(C)c1cc(N(C)C)ncn1,-3.37
8,CC(O)CN1CCC(CNCc2cccc(C(F)(F)F)c2)CC1 (stereo unspecified),-15.2
9,O=C(C1CC=CC1)N1CC[C@@H](O)[C@H]1Cc1cccnc1,-99.4
10,CNC(=O)[C@H]1CCS(=O)(=O)[C@@H]2CN(Cc3ccc(OC)cc3)C[C@H]12,-10.3
11,CC(=O)N1CCOCC2(C1)CN(S(C)(=O)=O)CCO2 (stereo unspecified),2.84
12,O=C(NCc1cc(Br)cs1)Nc1cn[nH]c1,5.85
13,O=C(NCCN1CCCCCC1)c1cccc(Cl)c1Cl,5.8
14,Cc1nccc(-c2ccccc2)c1C(=O)N1CC[C@](C)(O)[C@H](C)C1,3.41
15,O=C(O)C1(Oc2ccc3c(c2)OCO3)CCN(C2CCOCC2)CC1,-13.3
16,Cc1cc(C(=O)N2CCc3c(ncn3CCc3ccccc3)C2)on1,-3.58
17,Cc1nc(S(=O)(=O)CCn2cccn2)n(CC2CCCO2)c1C (stereo unspecified),-4.34
18,CN1CCCC(C(=O)N2CCC(Oc3ncccn3)CC2)C1 (stereo unspecified),-5.2
19,Cc1cnn(CC2CCCN2C(=O)c2cc3ccccc3[nH]2)c1 (stereo unspecified),-0.433

row,SMILES,cytotoxicity at 10 µM [%]
1,CC(C)N1CCCC(CNC(=O)CN(C)S(=O)(=O)c2ccccc2)C1 (stereo unspecified),-3.88
2,CCOc1ccc2ccccc2c1CNCC1CCS(=O)(=O)C1 (stereo unspecified),-3.4
3,CCNS(=O)(=O)c1ccc(C)c(C(=O)N(C)Cc2ccccc2C)c1,0.997
4,CN(CC(=O)Nc1cc(C(F)(F)F)c[nH]c1=O)Cc1ccccc1,12
5,Cc1cc(NC(=O)CN2CCc3nn(C)c(=O)cc3C2)no1,-5.04
6,c1ccc(CSc2nnc(C3CC3)s2)nc1,0.873
7,COc1ccccc1N1CCN(C(=O)CCCS(N)(=O)=O)C(C)C1 (stereo unspecified),6.15
8,Cc1nn(C)cc1CN(C)Cc1cc2c(cc1OC(F)F)OCO2,-3.53
9,Fc1cccc(CN2C[C@@H]3CN(c4ncccn4)C[C@@H]3C2)c1,6.81
10,CC(C)(CO)CCCNC(=O)NC1(C)Cc2ccccc2C1,-1
11,CC(C)[C@H]1COC(=O)N1Cc1noc(-c2ccccc2)n1,5.01
12,O=C(c1ccco1)N1CCC2(CC1)CCN(c1ncccn1)CC2,4.59
13,CCc1cnc(N2CCN(Cc3ccon3)CC2)s1,1.16
14,O=C(NCCC1CN(Cc2cccnc2)CCO1)c1ccsc1 (stereo unspecified),-8.03
15,Cc1n[nH]c(C)c1C1COCCN1C(=O)c1cc(F)ccc1F (stereo unspecified),-9.24
16,Cc1csc(CCNC(=O)C2CCN(CC(N)=O)CC2)n1,-5.26
17,CSc1ccc(C)c(C(=O)Nc2c(C(N)=O)n[nH]c2C)c1,3.36
18,COc1cc(CC2CC(C(N)=O)=NO2)cc2c1OCO2 (stereo unspecified),5.32
19,Cc1cc(C)cc(NC(=O)Cc2c(C)nc3c(c2C)c(=O)[nH]n3C)c1,10.6

row,SMILES,cytotoxicity at 10 µM [%]
1,Cn1cc(C(=O)N2CCCC(Cc3cccc4ncccc34)C2)cn1 (stereo unspecified),4.88
2,C=C(C)CN(CC)Cc1nc(C)no1,-15.8
3,CN(C)c1ccc(C(=O)N2C[C@@H](CN3CCCCC3)[C@@H](CO)C2)cc1,-1.72
4,Cc1ccc(NCc2ccccc2C#N)cc1-n1cnnn1,4.25
5,Cc1cc(C(=O)NCCC2CCN(C)CC2)ccc1N(C)S(C)(=O)=O,5.82
6,COCC(=O)N1CC[C@@H]2O[C@@H](C)C[C@H]2C1,-69.6
7,CCc1cc2cc(OC)c(OC)cc2nc1SCCN1CCCCC1,-4.82
8,Cc1noc(C(C)N2CCN(CCN3CCCC3=O)CC2)n1 (stereo unspecified),-13.4
9,O=c1c2cccc(C(F)(F)F)c2ncn1C1CCNC1 (stereo unspecified),-38.3
10,O=C(NC1CC1)C1=CC2(CCN(CC3CC3)CC2)c2ccccc21,3.11
11,CN(C)C1CCN(C(=O)c2ccnn2-c2ccc3ccccn23)CC1,-114
12,CN(C)C(=O)CS(=O)(=O)Cc1cc(Cl)c2c(c1)OCCO2,1.38
13,Cn1nc(C(C)(C)C)cc1NC(=O)Cn1ccnc1,1.5
14,COc1cc(C(=O)N(Cc2cnn(C)c2)C(C)C)ccc1C,-3.14
15,Cc1nnc2n1CCN(Cc1csc(CC(=O)N(C)C)n1)C2,-7.08
16,CCCc1cc(N2CCCC2Cn2nc(C)cc2C)n2ncnc2n1 (stereo unspecified),2.48
17,COc1ccc(OC)c(CNc2c(O)c(=O)c2=O)c1,7.08
18,CC(C)NC(=O)N1CCC2(COCc3cnc(N4CCOCC4)nc32)C1 (stereo unspecified),-8.75
